The subject of data set [1] is Quadruplex DNA. As to the kind of experiment: Stabilization of AR G-quadruplex oligonucleotide in human LNCAP cells assessed as reduction in AR mRNA expression at IC50 after 72 hrs by RT-PCR analysis. It is filed as cell-based. Summed up: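 Cells grown in RPMI-1640 with 10% fetal calf serum, 37 °C, 5% CO2, treated at an equitoxic concentration. Transcripts quantified by TaqMan real-time RT-PCR, normalized to RNaseP, expressed as relative quantity versus untreated cells (calibrator) by the 2−ΔΔCt method.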

Data set [2] concerns Quadruplex DNA. As to the kind of experiment: Stabilization of 5'-FAM/3'-TAMRA labelled AR1 G-quadruplex oligonucleotide (unknown origin) assessed as change in melting temperature t1/2 at 1 uM after 16 hrs in presence of 100 mM K+ by FRET assay. Type of data set: nucleic-acid assay. The method, boiled down: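 FRET melting: FAM/TAMRA dual-labelled oligos (0.25 μM) folded in 10 mM lithium cacodylate pH 7.4 with 100 mM KCl (95 °C 5 min, cooled 4 h); ligand added at 1 μM final, 16 h room temperature. FAM emission followed 30−95 °C at 1 °C/min; curves normalized 0 to 1, T1/2 at 0.5 fraction.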

In data set [3] the test system is Quadruplex DNA. Briefly: Stabilization of AR G-quadruplex oligonucleotide in human 22Rv1 cells assessed as down-regulation of KLK3 mRNA expression at IC50 after 6 to 72 hrs by RT-PCR analysis. It is filed as cell-based. Summed up:
(§1)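 Transcripts quantified by TaqMan real-time PCR with RNaseP as normalizer; relative quantity versus untreated cells by the 2−ΔΔCt method. Panel genes measured with a 92-gene cancer-mechanism TaqMan array.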

Data set [4] concerns PC-3. As to the kind of experiment: Synergistic cytotoxicity against human PC3 cells assessed as combination index for reduction in cell viability measured at ED50 Enzalutamide at 0.001 to 0.1 uM after 72 hrs by MTS assay based Chou and Talay's plot analysis. On the technique in general: Tetrazolium assays rely on reduction of a dye to a coloured formazan, in cell work by metabolically active cells.

Data set [5] relates to Quadruplex DNA. As to the kind of experiment: Stabilization of AR G-quadruplex oligonucleotide in human PC3 cells assessed as down-regulation of BAX mRNA expression at IC50 after 48 hrs by RT-PCR analysis. It is filed as cell-based. Summed up:
(§2)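 PC-3 cells (RPMI-1640, 10% fetal calf serum) exposed at an equitoxic concentration. Expression of 92 cancer-mechanism genes measured on TaqMan Arrays. Change versus untreated cells computed by 2−ΔΔCt, with RNaseP as normalizer.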

In data set [6] the test system is CWR22R. Briefly: Cytotoxicity against human 22Rv1 cells expressing full length androgen receptor H875Y point mutant assessed as reduction in cell viability after 48 hrs by MTS assay. The following applies: 22Rv1, 48 h. Type of data set: functional, cell-based. The method, boiled down: (§3)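 Cells kept in RPMI-1640 with 10% fetal calf serum, 37 °C, 5% CO2. Seeded, after 24 h treated with 0.0001, 0.001, 0.01, 0.1, 1 and 10 μM compound (DMSO stocks freshly diluted in medium) for 48 h. MTS added 4 h, absorbance 490 nm; IC50 from curves of % viability inhibition versus DMSO-treated cells against log concentration.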

Data set [7] relates to PC-3. As to the kind of experiment: Cytotoxicity against human PC3 cells assessed as reduction in cell viability after 48 hrs by MTS assay. It is filed as functional, cell-based. The following applies: PC-3, 48 h. Summed up:
as §3

Data set [8] relates to Quadruplex DNA. As to the kind of experiment: Stabilization of AR G-quadruplex oligonucleotide in human 22Rv1 cells assessed as reduction in basal AKT1 levels at IC50 after 48 hrs by Western immunoblot assay. Type of data set: cell-based. (A western blot detects proteins with antibodies after separation by electrophoresis.)
The nature of data set [9]: Drug uptake in human PC3 cells at 160 nM after 24 hrs by DAPI staining-based fluorescence microscopic analysis. Type of data set: ADME, cell-based. The following applies: pc-3, 24 h, 0.16 µM.
Data set [10] deals with Quadruplex DNA. Briefly: Stabilization of AR G-quadruplex oligonucleotide in human PC3 cells assessed as down-regulation of MAX mRNA expression at IC50 after 48 hrs by RT-PCR analysis. Type of data set: cell-based. Summed up: as §2
Data set [11] concerns Quadruplex DNA. As to the kind of experiment: Stabilization of AR G-quadruplex oligonucleotide in human PC3 cells assessed as down-regulation of ITGB3 mRNA expression at IC50 after 48 hrs by RT-PCR analysis. It is filed as cell-based. Summed up: as §2
Data set [12] relates to CWR22R. Briefly: Synergistic cytotoxicity against human 22Rv1 cells expressing full length androgen receptor H875Y point mutant assessed as ED75 for Enzalutamide at 0.001 to 0.1 uM after 72 hrs by MTS assay. Type of data set: functional. Summed up: (§4)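 Cells in RPMI-1640 with 10% fetal calf serum were exposed to ligand (0.001−0.1 μM) plus enzalutamide (0.5−50 μM) at a fixed ratio, five concentrations, for 72 h at 37 °C, 5% CO2. Viability read by MTS absorbance at 490 nm after 4 h. Combination index computed at ED50 and ED75 by the Chou–Talalay method.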

Data set [13] deals with DU-145. As to the kind of experiment: Effect on c-MYC mRNA expression in human DU145 cells at IC50 after 48 hrs by RT-PCR analysis. Type of data set: functional, cell-based. The method, boiled down: as §1
Data set [14] relates to Quadruplex DNA. Briefly: Stabilization of AR G-quadruplex oligonucleotide in human PC3 cells assessed as up-regulation of WNT1 mRNA expression at IC50 after 48 hrs by RT-PCR analysis. Type of data set: cell-based. Summed up: as §2
Data set [15] relates to CWR22R. Briefly: Effect on c-MYC mRNA expression in human 22Rv1 cells at IC50 after 48 hrs by RT-PCR analysis. It is filed as functional, cell-based. Summed up: as §1
The subject of data set [16] is Quadruplex DNA. Briefly: Stabilization of AR3 G-quadruplex oligonucleotide (unknown origin) assessed as melting temperature at 16 uM after 16 hrs in presence of 100 mM K+ by CD spectra analysis (reference value: 78.8 +/- 1.7 degreeC). It is filed as nucleic-acid assay.
For data set [17], the system named is CWR22R. Briefly: Synergistic cytotoxicity against human 22Rv1 cells expressing full length androgen receptor H875Y point mutant assessed as combination index for reduction in cell viability measured at ED50 Enzalutamide at 0.001 to 0.1 uM after 72 hrs by MTS assay based Chou and Talay's plot analysis. Type of data set: functional. Summed up:
as §4

Data set [18] concerns Quadruplex DNA. Briefly: Stabilization of AR1 template G-quadruplex DNA (unknown origin) assessed as inhibition of polymerase progression at G4 site by measuring reduction in full length amplified product using GGCAAAAAGCAGCTGCTTATATGCAG as primer at 12.5 to 200 nM after 30 mins in presence of 5'-end labeled [gamma32P]ATP by phosphorimaging based taq polymerase stop assay. It is filed as nucleic-acid assay. Summed up: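 Primer 5′-labeled with [γ-32P]ATP by T4 polynucleotide kinase, 37 °C, 30 min. Labeled primer (72 nM final) annealed to template (36 nM final) in 10 mM lithium cacodylate pH 7.4, with or without 10 mM KCl, by heating at 95 °C for 5 min then slow cooling.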

Data set [19] in a line: Stabilization of AGTGAGAGTGAGAGAGAGAGTGAGAGTGAGAGTGA ssDNA (unknown origin) assessed as change in melting temperature at 16 uM after 16 hrs in presence of 100 mM K+ by CD spectra analysis. Summed up: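 CD: oligos at 4 μM final in 10 mM lithium cacodylate pH 7.4, 100 mM KCl, annealed 95 °C 5 min then 4 h room temperature; duplex from equimolar strands. Ligand 16 μM final, 16 h room temperature. Spectra 230−320 nm, 5 mm cell, two scans averaged at 20 °C, buffer-subtracted; melting from spectra 20−90 °C in 5 °C steps.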

For data set [20], the system named is Quadruplex DNA. As to the kind of experiment: Stabilization of AR G-quadruplex oligonucleotide in human DU145 cells assessed as up-regulation of WNT1 mRNA expression at IC50 after 48 hrs by RT-PCR analysis. Type of data set: cell-based. The method, boiled down:
as §1

Data set [21] has as its system Quadruplex DNA. As to the kind of experiment: Stabilization of AR1 G-quadruplex oligonucleotide (unknown origin) assessed as melting temperature at 16 uM after 16 hrs in presence of 100 mM K+ by CD spectra analysis (reference value: 74.9 +/- 0.3 degreeC). It is filed as nucleic-acid assay.

pIC50: −log10 of the molar value. Calls of active or inactive are those of the source. No cut-off for these calls is given here.

By ΔTm is commonly meant the shift of the melting midpoint relative to a reference. For orientation: pIC50 means the negative decadic logarithm of the IC50, by convention in mol/L.

As to `CN(C)CCCn1c(=O)c2ccc3c(=O)n(CCCN(C)C)c(=O)c4c5[nH]c6ccccc6[nH]c5c(c1=O)c2c34.Cl.Cl`, the result in [1], in data set [13] and in [15] was inactive. Moreover, the results for the ΔTm in data set [2] and in data set [19] were 20.5 °C and 4.7 °C, respectively. In addition, the result in data set [3], in [5], in [8], in data set [10], in data set [11] and in data set [14] was Active. In data set [20], the result was Active. Besides, the figures for the CI in data set [4] and in data set [17] were >1 and <1, respectively. Further, the pIC50 was 8.00 in [6] and 6.74 in [7]. Moreover, in data set [9], the Drug uptake entry is given as “Active”. For the same compound, the ED75 in data set [12] was found to be 370 nM. Besides, the Tm in [16] and in data set [21] was > 90 °C throughout. For the same compound, in data set [18], the inhibition result is “Active”.
